Test results: ChEMBL document CHEMBL4411278, “Discovery of potent and selective inhibitors of the Escherichia coli M1-aminopeptidase via multicomponent solid-phase synthesis of tetrazole-peptidomimetics” (Eur J Med Chem, 2019)
Active and inactive are the calls of the source. The calls are words filed in the database; no cut-off is given here.

Experiments:
[1] = (§1) Inhibition of recombinant Escherichia coli M1 aminopeptidase using Leu-pNA as substrate preincubated for 15 mins followed by substrate addition
Summary of the method: (§2)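 Recombinant ePepN (partially purified by ion exchange) or porcine kidney cortex microsomal APN was pre-incubated 15 min at 25°C with inhibitor in DMSO (final ≤2% v/v), then 75 μM Leu-pNA (~1 KMapp) was added. Buffer was 50 mM Tris-HCl pH 8.0. A405 was read every 15 s for 3 min. Doses were double serial dilutions over 0.781–100 μM, and IC50 came from a logistic fit of residual activity (vi/v0); at least triplicate.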

[2] = tested on: Escherichia coli; assay: as §1; summary of the method: as §2
[3] = tested on: Escherichia coli; assay: Reversible inhibition of recombinant Escherichia coli M1 aminopeptidase using Leu-pNA as substrate preincubated for 15 mins followed by substrate addition; summary of the method: as §2
[4] = Inhibition of M1 aminopeptidase in porcine kidney cortex microsomes using Leu-pNA as substrate preincubated for 15 mins followed by substrate addition; set-up: species or system Sus scrofa
[5] = Selectivity index, ratio of IC50 for M1 aminopeptidase in porcine kidney cortex microsomes to IC50 for recombinant Escherichia coli M1 aminopeptidase
[6] = (§3) Inhibition of recombinant Escherichia coli M1 aminopeptidase using Leu-pNA as substrate preincubated for 45 mins followed by substrate addition; conditions: in the assay text read “15 mins” for “45 mins”
Summary of the method: (§4)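 The time to reach inhibition equilibrium was tested by pre-incubating recombinant ePepN with inhibitor for 5, 10, 15, 30 or 45 min at 25°C. Residual activity was then measured on 75 μM Leu-pNA in 50 mM Tris-HCl pH 8.0, reading A405 continuously against a DMSO control.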

[7] = tested on: Escherichia coli; assay: as §3; summary of the method: as §4
[8] = Haemolytic activity in human erythrocytes assessed as induction of hemolysis at 100 uM after 20 hrs relative to control; assay type: cell-based, Erythrocyte; conditions: read-out: Activity
Summary of the method: (§5)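 Fresh human red blood cells were washed and resuspended in 145 mM NaCl, 10 mM Tris-HCl pH 7.4, adjusted so full lysis with Na2CO3 gives A540 ≈0.7. Cells were incubated with compounds for 3, 6 or 20 h, with untreated and 1% DMSO controls. Supernatant haemoglobin was measured after centrifugation.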

[9] = tested on: Erythrocyte; assay: Haemolytic activity in human erythrocytes assessed as induction of hemolysis after 3 hrs; assay type: cell-based; summary of the method: as §5
[10] = tested on: Escherichia coli; assay: Growth inhibition of Escherichia coli BL21 up to 100 uM after 3 to 20 hrs by spectrophotometric analysis; assay type: functional, organism-based
Summary of the method: (§6)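 E. coli BL21 was inoculated at 1% from an overnight culture into LB. Compounds were added at eight concentrations (0.781–100 μM) from DMSO serial dilutions, with DMSO and 200 μg/mL ampicillin controls; four replicates. Plates were held at 37°C and raised to 42°C at 6 h. A595 was read at 0, 3, 6 and 20 h and normalized to the DMSO control (100% growth).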

[11] = tested on: Erythrocyte; assay: Haemolytic activity in human erythrocytes assessed as induction of hemolysis after 6 hrs; assay type: cell-based; summary of the method: as §5
[12] = tested on: Erythrocyte; assay: Haemolytic activity in human erythrocytes assessed as induction of hemolysis after 20 hrs; assay type: cell-based; summary of the method: as §5
[13] = Cytotoxicity against mouse P3X63Ag assessed as reduction in cell viability after 3 hrs by MTT assay
Summary of the method: (§7)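 P3X63Ag murine myeloma cells were grown in DMEM-F12 with 10% FCS at 37°C, 5% CO2. For the assay they were plated in serum-free DMEM-F12 and exposed to compounds for 3, 6 or 20 h. After a PBS wash, cells got MTT for 3 h and crystals were dissolved in DMSO. Absorbance was read at 450 nm (620 nm reference), and viability calculated as 100×At/Ac versus untreated cells.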

[14] = Cytotoxicity against mouse P3X63Ag assessed as reduction in cell viability after 6 hrs by MTT assay; summary of the method: as §7
[15] = Cytotoxicity against mouse P3X63Ag assessed as reduction in cell viability after 20 hrs by MTT assay; summary of the method: as §7
[16] = tested on: Escherichia coli; assay: Reversible inhibition of recombinant Escherichia coli M1 aminopeptidase using Leu-pNA as substrate preincubated for 45 mins followed by substrate addition; conditions: in the assay text read “15 mins” for “45 mins”; summary of the method: as §4
[17] = tested on: Escherichia coli; assay: Noncompetitive inhibition of recombinant Escherichia coli M1 aminopeptidase assessed as Km for substrate at 1.56 uM using Leu-pNA as substrate preincubated for 15 mins followed by substrate addition by Lineweaver-Burk double reciprocal plot analysis (reference value: 120 umol/L)
[18] = tested on: Escherichia coli; assay: Noncompetitive inhibition of recombinant Escherichia coli M1 aminopeptidase assessed as Km for substrate at 6.25 uM using Leu-pNA as substrate preincubated for 15 mins followed by substrate addition by Lineweaver-Burk double reciprocal plot analysis (reference value: 120 umol/L)
[19] = tested on: Escherichia coli; assay: Noncompetitive inhibition of recombinant Escherichia coli M1 aminopeptidase assessed as Km for substrate at 3.125 uM using Leu-pNA as substrate preincubated for 15 mins followed by substrate addition by Lineweaver-Burk double reciprocal plot analysis (reference value: 120 umol/L)
[20] = tested on: Escherichia coli; assay: Noncompetitive inhibition of recombinant Escherichia coli M1 aminopeptidase assessed as Vmax for substrate at 1.56 uM using Leu-pNA as substrate preincubated for 15 mins followed by substrate addition by Lineweaver-Burk double reciprocal plot analysis (reference value: 125 10^-3OD/min)
[21] = tested on: Escherichia coli; assay: Noncompetitive inhibition of recombinant Escherichia coli M1 aminopeptidase assessed as Vmax for substrate at 6.25 uM using Leu-pNA as substrate preincubated for 15 mins followed by substrate addition by Lineweaver-Burk double reciprocal plot analysis (reference value: 125 10^-3OD/min)
[22] = tested on: Escherichia coli; assay: Noncompetitive inhibition of recombinant Escherichia coli M1 aminopeptidase assessed as Vmax for substrate at 3.125 uM using Leu-pNA as substrate preincubated for 15 mins followed by substrate addition by Lineweaver-Burk double reciprocal plot analysis (reference value: 125 10^-3OD/min)
[23] = Cytotoxicity against mouse P3X63Ag assessed as reduction in cell viability at 50 uM after 3 hrs by MTT assay relative to control; summary of the method: as §7
[24] = Cytotoxicity against mouse P3X63Ag assessed as reduction in cell viability at 50 uM after 6 hrs by MTT assay relative to control; summary of the method: as §7
[25] = Cytotoxicity against mouse P3X63Ag assessed as reduction in cell viability at 50 uM after 20 hrs by MTT assay relative to control; summary of the method: as §7
[26] = tested on: Escherichia coli; assay: Growth inhibition of Escherichia coli BL21 after 3 to 6 hrs by spectrophotometric analysis; assay type: functional, organism-based; summary of the method: as §6
[27] = tested on: Escherichia coli; assay: Growth inhibition of Escherichia coli BL21 after 20 hrs by spectrophotometric analysis; assay type: functional, organism-based; conditions: BL21, BL21, 20 h; summary of the method: as §6

SMILES | IC50 [1] | inhibition [2] | inhibition [3] | other results
CC(C)[C@H](NC(c1ncc[nH]1)c1nnnn1Cc1ccccc1)C(=O)O (some centres not stated) | 71 µM | Dose-dependent effect | Active | –
O=C(O)[C@H](Cc1c[nH]c2ccccc12)NC(c1ccco1)c1nnnn1Cc1ccccc1 (some centres not stated) | – | – | – | IC50 [4]: 6100 µM; Ratio IC50 [5]: 23500; IC50 [6]: 0.26 µM; inhibition [7]: Dose-dependent effect; hemolysis at 20 h, 100 µM [8]: 15%; HC20 [9]: > 100 µM; growth inhibition (GI) [10]: inactive; HC20 [11]: > 100 µM; HC20 [12]: > 100 µM; IC50 [13]: > 100 µM; IC50 [14]: > 100 µM; IC50 [15]: > 100 µM; inhibition [16]: Active; Km [17]: 71.3 µM; Km [18]: 61.4 µM; Km [19]: 69.3 µM; Vmax [20]: 45.5 mOD/min; Vmax [21]: 23.3 mOD/min; Vmax [22]: 34.5 mOD/min
COc1ccc(C(N[C@H](C(=O)O)C(C)C)c2nnnn2Cc2ccccc2)cc1 (some centres not stated) | > 1000 µM | – | – | growth inhibition (GI) [10]: inactive
O=C(O)[C@H](Cc1c[nH]c2ccccc12)NC(c1ncc[nH]1)c1nnnn1Cc1ccccc1 (some centres not stated) | 25 µM | Dose-dependent effect | Active | –
COc1ccc(C(N[C@@H](Cc2c[nH]c3ccccc23)C(=O)O)c2nnnn2C2CCCCC2)cc1 (some centres not stated) | 630 µM | Dose-dependent effect | Active | –
O=C(O)[C@H](Cc1ccccc1)NC(c1ccco1)c1nnnn1Cc1ccccc1 (some centres not stated) | 17 µM | Dose-dependent effect | Active | –
O=C(O)[C@H](Cc1c[nH]c2ccccc12)NC(c1ncc[nH]1)c1nnnn1C1CCCCC1 (some centres not stated) | 48 µM | Dose-dependent effect | Active | –
COc1ccc(C(N[C@H](C(=O)O)C(C)C)c2nnnn2C2CCCCC2)cc1 (some centres not stated) | 90 µM | Dose-dependent effect | Active | –
O=C(O)[C@H](Cc1ccccc1)NC(c1ccco1)c1nnnn1C1CCCCC1 (some centres not stated) | 41 µM | Dose-dependent effect | Active | –
CC(C)[C@H](NC(c1ncc[nH]1)c1nnnn1C1CCCCC1)C(=O)O (some centres not stated) | 127 µM | Dose-dependent effect | Active | –
CC(C)C[C@H](NC(=O)[C@@H](O)[C@H](N)Cc1ccccc1)C(=O)O [UBENIMEX] | 7 µM | – | – | growth inhibition (GI) [10]: inactive

Second part, led by results:

IC50 [1] | inhibition [2] | inhibition [3] | SMILES | other results
160 µM | Dose-dependent effect | Active | COc1ccc(C(N[C@H](C(=O)O)C(C)C)c2nnnn2CCCc2ccccc2)cc1 (some centres not stated) | –
170 µM | Dose-dependent effect | Active | CC(C)[C@H](NCc1nnnn1CCCc1ccccc1)C(=O)O | –
27 µM | Dose-dependent effect | Active | CC(C)[C@H](NC(c1cccnc1)c1nnnn1C1CCCCC1)C(=O)O (some centres not stated) | –
44 µM | Dose-dependent effect | Active | O=C(O)[C@H](Cc1ccc(OCc2ccccc2)cc1)NCc1nnnn1C1CCCCC1 | –
22 µM | Dose-dependent effect | Active | O=C(O)[C@H](Cc1c[nH]c2ccccc12)NC(c1cccnc1)c1nnnn1C1CCCCC1 (some centres not stated) | –
470 µM | Dose-dependent effect | Active | CC(C)[C@H](NC(c1ncc[nH]1)c1nnnn1CCCc1ccccc1)C(=O)O (some centres not stated) | –
110 µM | Dose-dependent effect | Active | O=C(O)[C@H](Cc1c[nH]c2ccccc12)NCc1nnnn1C1CCCCC1 | –
1.4 µM | Dose-dependent effect | Active | COc1ccc(C(N[C@@H](Cc2ccc(OCc3ccccc3)cc2)C(=O)O)c2nnnn2C2CCCCC2)cc1 (some centres not stated) | Activity [23]: <= 60%; Activity [24]: <= 50%; IC50 [4]: 1580 µM; Ratio IC50 [5]: 1130; hemolysis at 20 h, 100 µM [8]: 40%; HC20 [9]: > 100 µM; HC20 [11]: 70 µM; HC20 [12]: 65 µM; Activity [25]: <= 50%; IC50 [13]: > 100 µM; IC50 [14]: 100 µM; IC50 [15]: 100 µM; IC50 [26]: < 50 µM; IC50 [27]: < 100 µM
2.2 µM | Dose-dependent effect | Active | O=C(O)[C@H](Cc1c[nH]c2ccccc12)NC(c1ccco1)c1nnnn1C1CCCCC1 (some centres not stated) | Activity [23]: <= 60%; Activity [24]: <= 50%; IC50 [4]: 2000 µM; Ratio IC50 [5]: 909; hemolysis at 20 h, 100 µM [8]: 40%; HC20 [9]: 80 µM; growth inhibition (GI) [10]: inactive; HC20 [11]: 70 µM; HC20 [12]: 55 µM; Activity [25]: <= 50%; IC50 [13]: > 100 µM; IC50 [14]: > 100 µM; IC50 [15]: 100 µM
7.2 µM | Dose-dependent effect | Active | COc1ccc(C(N[C@@H](Cc2c[nH]c3ccccc23)C(=O)O)c2nnnn2Cc2ccccc2)cc1 (some centres not stated) | –
47 µM | Dose-dependent effect | Active | CC(C)[C@H](NCc1nnnn1Cc1ccccc1)C(=O)O | –
